Experimental data from ChEMBL document CHEMBL4387708, “Enhancement of Benzothiazoles as Pteridine Reductase-1 Inhibitors for the Treatment of Trypanosomatidic Infections” (J Med Chem, 2019).

Experiments:
Trypanosoma cruzi = test: Growth inhibition of trypomastigote form of Trypanosoma cruzi Y infected in human U2OS cells at 50 uM measured after 72 hrs by DRAQ5 DNA dye based confocal microscopic analysis relative to control; format: organism-based; settings: for growth inhibition (GI): trypanosoma cruzi, 50 µM; for inhibition at 50 µM: Trypanosoma cruzi, Y, U2OS, read-out: GI
Leishmania infantum = test: Growth inhibition of luciferase expressing Leishmania infantum axenic amastigotes infected in human THP1 cells at 10 uM measured after 72 hrs by steady-glo luminescence assay relative to control; format: organism-based; settings: for growth inhibition (GI): leishmania infantum, 72 h, 10 µM; for inhibition at 10 µM: Leishmania infantum, THP-1, 72 h, read-out: GI
Pteridine reductase 1 = target: T1, Pteridine reductase 1 (Leishmania major, UniProt Q01782); test: Inhibition of Leishmania major pteridine reductase 1 using di-hydrobiopterine as substrate in presence of NADPH; settings: read-out: IC50
T1 sequence (Q01782 whole entry): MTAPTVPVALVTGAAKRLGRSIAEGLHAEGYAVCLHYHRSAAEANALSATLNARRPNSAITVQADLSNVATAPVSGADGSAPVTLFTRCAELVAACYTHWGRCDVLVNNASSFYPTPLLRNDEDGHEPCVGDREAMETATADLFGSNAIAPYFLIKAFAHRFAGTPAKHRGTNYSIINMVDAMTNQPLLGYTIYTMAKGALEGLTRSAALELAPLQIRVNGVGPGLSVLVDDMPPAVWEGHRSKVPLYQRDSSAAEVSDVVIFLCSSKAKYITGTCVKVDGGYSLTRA
Method in brief: (§1)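 Photometric PTR1 assay with NADPH and dihydrobiopterin substrate. H₄B formation is coupled non-enzymatically to cytochrome c reduction, read as signal increase at 550 nm.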

[1] = Inhibition of N-terminal His-tagged Trypanosoma brucei pteridine reductase 1 using di-hydrobiopterine as substrate measured at 1 min interval for 50 mins in presence of NADPH; method in brief: as §1
Trypanosoma brucei [2] = test: Inhibition of N-terminal His-tagged Trypanosoma brucei pteridine reductase 1 at 50 uM using di-hydrobiopterine as substrate measured at 1 min interval for 50 mins in presence of NADPH relative to control; method in brief: as §1
[3] = target: T2, Pteridine reductase 1 (Leishmania major) (UniProt Q01782); test: Inhibition of Leishmania major pteridine reductase 1 at 50 uM using di-hydrobiopterine as substrate in presence of NADPH relative to control; method in brief: as §1
T2 sequence (whole entry): T1 sequence (Q01782 whole entry)

Trypanosoma brucei [4] = test: Growth inhibition of Trypanosoma brucei bloodstream forms at 10 uM measured after 72 hrs by resazurin-based fluorescence assay relative to control; format: organism-based; settings: for inhibition at 10 µM: Trypanosoma brucei, read-out: GI
[5] = target: Voltage-gated inwardly rectifying potassium channel KCNH2 (Homo sapiens, UniProt Q12809); test: Displacement of Tracer Red from human ERG by fluorescence polarization assay
Cytochrome P450 1A2 = target: T3, Cytochrome P450 1A2 (Homo sapiens, UniProt P05177); test: Inhibition of human CYP1A2 expressed in baculovirus infected insect cells using beetle D-luciferin as substrate preincubated for 30 mins followed by NADPH addition and measured after 30 mins by CYP450-Glo assay
T3 sequence (P05177 whole entry): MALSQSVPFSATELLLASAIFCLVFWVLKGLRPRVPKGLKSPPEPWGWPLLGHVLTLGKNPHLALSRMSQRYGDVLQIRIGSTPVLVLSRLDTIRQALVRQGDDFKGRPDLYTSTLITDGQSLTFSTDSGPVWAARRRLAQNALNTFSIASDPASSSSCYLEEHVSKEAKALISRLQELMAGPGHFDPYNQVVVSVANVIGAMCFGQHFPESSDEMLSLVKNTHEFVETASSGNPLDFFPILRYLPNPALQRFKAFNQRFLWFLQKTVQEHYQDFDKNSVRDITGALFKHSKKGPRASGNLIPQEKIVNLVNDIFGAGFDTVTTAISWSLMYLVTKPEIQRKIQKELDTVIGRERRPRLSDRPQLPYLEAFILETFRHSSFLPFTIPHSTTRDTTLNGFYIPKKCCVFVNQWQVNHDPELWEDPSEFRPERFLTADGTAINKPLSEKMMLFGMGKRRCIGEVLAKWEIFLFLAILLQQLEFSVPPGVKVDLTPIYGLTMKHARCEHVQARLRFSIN

[6] = Cytotoxicity against human A549 cells after 48 hrs by Celltiter-glo assay; format: cell-based
[7] = Cytotoxicity against human THP1 cells after 72 hrs by MTT assay; format: cell-based, THP-1; settings: read-out: NOAEL
[8] = Cytotoxicity against human U2OS cells assessed as reduction in cell number; format: cell-based
[9] = Mitochondrial toxicity in human 786-O cells measured after 6 hrs by MitoTracker Red chloromethyl-X-rosamine based assay; format: cell-based, 786-0
Cytochrome P450 2C9 = Cytochrome P450 2C9 (Homo sapiens, UniProt P11712); test: Inhibition of human CYP2C9 expressed in baculovirus infected insect cells using beetle D-luciferin as substrate preincubated for 30 mins followed by NADPH addition and measured after 30 mins by CYP450-Glo assay
Cytochrome P450 2C19 = Cytochrome P450 2C19 (Homo sapiens, UniProt P33261); test: Inhibition of human CYP2C19 expressed in baculovirus infected insect cells using beetle D-luciferin as substrate preincubated for 30 mins followed by NADPH addition and measured after 30 mins by CYP450-Glo assay
Cytochrome P450 2D6 = Cytochrome P450 2D6 (Homo sapiens, UniProt P10635); test: Inhibition of human CYP2D6 expressed in baculovirus infected insect cells using beetle D-luciferin as substrate preincubated for 30 mins followed by NADPH addition and measured after 30 mins by CYP450-Glo assay
Cytochrome P450 3A4 = Cytochrome P450 3A4 (Homo sapiens, UniProt P08684); test: Inhibition of human CYP3A4 expressed in baculovirus infected insect cells using beetle D-luciferin as substrate preincubated for 30 mins followed by NADPH addition and measured after 30 mins by CYP450-Glo assay
[10] = Selectivity ratio of IC50 for Leishmania major pteridine reductase 1 to IC50 for N-terminal His-tagged Trypanosoma brucei pteridine reductase 1

Sequence of Voltage-gated inwardly rectifying potassium channel KCNH2 (Q12809 whole entry): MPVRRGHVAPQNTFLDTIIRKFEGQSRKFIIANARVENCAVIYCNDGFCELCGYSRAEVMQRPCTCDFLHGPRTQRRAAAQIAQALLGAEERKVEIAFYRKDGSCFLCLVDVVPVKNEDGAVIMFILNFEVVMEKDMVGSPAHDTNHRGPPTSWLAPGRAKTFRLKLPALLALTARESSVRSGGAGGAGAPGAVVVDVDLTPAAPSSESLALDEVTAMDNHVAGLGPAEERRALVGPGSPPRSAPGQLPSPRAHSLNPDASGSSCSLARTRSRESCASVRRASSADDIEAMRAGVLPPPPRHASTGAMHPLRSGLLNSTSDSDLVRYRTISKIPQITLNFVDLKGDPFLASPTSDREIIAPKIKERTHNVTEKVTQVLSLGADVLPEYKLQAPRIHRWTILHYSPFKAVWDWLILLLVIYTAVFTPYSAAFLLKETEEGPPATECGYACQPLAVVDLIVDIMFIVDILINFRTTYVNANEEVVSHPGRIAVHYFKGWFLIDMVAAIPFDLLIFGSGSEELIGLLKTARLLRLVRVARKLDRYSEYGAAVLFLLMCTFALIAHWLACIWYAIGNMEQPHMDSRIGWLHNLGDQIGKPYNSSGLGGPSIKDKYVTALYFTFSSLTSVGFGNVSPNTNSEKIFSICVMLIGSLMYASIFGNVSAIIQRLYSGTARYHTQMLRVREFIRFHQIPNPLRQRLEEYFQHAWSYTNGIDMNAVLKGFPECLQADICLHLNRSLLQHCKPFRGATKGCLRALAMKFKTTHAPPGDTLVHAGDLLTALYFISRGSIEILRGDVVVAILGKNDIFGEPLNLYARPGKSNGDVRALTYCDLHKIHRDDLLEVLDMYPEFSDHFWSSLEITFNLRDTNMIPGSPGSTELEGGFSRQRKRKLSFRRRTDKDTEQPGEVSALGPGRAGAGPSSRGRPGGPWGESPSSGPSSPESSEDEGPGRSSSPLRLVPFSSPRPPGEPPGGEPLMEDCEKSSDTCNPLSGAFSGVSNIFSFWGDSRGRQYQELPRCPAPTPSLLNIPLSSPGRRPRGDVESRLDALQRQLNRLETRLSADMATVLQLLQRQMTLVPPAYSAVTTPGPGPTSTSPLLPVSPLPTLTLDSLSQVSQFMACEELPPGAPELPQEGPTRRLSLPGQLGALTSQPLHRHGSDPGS
Sequence of Cytochrome P450 2C19 (P33261 whole entry): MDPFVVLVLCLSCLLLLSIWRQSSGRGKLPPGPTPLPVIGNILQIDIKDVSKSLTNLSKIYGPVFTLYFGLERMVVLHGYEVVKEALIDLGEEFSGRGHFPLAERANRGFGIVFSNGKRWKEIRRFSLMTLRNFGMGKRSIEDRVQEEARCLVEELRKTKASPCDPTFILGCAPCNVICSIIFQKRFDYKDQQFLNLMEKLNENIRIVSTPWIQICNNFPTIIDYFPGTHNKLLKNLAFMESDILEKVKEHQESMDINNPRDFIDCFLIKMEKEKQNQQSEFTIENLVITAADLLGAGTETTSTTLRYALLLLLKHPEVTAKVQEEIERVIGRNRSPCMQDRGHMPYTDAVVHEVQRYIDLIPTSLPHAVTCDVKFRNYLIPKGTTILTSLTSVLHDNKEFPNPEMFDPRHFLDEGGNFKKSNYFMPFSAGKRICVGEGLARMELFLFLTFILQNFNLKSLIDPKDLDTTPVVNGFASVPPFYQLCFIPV
Sequence of Cytochrome P450 2C9 (P11712 whole entry): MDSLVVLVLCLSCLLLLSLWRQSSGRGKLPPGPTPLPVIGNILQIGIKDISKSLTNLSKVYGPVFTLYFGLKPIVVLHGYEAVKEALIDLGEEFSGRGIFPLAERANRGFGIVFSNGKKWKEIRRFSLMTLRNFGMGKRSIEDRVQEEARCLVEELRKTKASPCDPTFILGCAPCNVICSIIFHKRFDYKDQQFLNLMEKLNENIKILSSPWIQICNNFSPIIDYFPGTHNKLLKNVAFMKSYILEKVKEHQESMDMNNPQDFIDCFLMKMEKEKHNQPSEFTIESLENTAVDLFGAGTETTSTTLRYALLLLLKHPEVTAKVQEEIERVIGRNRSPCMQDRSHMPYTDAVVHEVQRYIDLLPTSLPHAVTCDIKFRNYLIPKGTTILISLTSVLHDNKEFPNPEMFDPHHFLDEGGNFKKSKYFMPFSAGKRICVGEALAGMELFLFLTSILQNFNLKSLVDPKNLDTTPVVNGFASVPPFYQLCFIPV
Sequence of Cytochrome P450 2D6 (P10635 whole entry): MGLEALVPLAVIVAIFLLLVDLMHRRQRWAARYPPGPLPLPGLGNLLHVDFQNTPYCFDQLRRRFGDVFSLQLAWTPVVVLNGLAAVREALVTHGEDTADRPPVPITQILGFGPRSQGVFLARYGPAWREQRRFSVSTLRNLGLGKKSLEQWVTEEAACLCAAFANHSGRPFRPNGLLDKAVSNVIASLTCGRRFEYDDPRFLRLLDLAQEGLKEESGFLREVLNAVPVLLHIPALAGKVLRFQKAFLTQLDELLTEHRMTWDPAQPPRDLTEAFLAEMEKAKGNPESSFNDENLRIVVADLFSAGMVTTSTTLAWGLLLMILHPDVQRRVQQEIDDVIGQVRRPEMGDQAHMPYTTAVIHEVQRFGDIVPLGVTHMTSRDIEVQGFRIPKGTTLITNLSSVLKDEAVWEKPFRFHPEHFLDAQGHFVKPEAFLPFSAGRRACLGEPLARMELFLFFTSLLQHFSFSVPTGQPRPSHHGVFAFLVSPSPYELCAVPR
Sequence of Cytochrome P450 3A4 (P08684 whole entry): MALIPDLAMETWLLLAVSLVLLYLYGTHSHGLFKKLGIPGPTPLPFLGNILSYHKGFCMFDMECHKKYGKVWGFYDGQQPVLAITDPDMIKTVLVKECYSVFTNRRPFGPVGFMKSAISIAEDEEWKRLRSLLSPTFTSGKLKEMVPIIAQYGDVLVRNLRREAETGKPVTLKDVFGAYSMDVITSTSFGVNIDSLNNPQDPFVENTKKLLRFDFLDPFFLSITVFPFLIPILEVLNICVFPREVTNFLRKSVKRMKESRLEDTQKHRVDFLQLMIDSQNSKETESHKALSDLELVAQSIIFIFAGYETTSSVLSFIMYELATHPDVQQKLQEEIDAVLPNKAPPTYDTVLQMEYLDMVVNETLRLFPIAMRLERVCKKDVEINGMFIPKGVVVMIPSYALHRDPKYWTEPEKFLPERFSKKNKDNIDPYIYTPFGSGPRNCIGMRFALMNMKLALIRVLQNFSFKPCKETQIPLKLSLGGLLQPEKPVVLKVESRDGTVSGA

Compound	growth inhibition (GI) (Trypanosoma cruzi)	growth inhibition (GI) (Leishmania infantum)	IC50 (Pteridine reductase 1)	IC50 [1]	inhibition (Trypanosoma brucei [2])	inhibition [3]	inhibition at 10 µM (Trypanosoma brucei [4])	IC50 [5]	IC50 (Cytochrome P450 1A2)	GI50 at 48 h [6]	MNTC at 72 h [7]	GI50 [8]	IC50 at 6 h [9]	IC50 (Cytochrome P450 2C9)	IC50 (Cytochrome P450 2C19)	IC50 (Cytochrome P450 2D6)	IC50 (Cytochrome P450 3A4)	Ratio IC50 [10]	inhibition at 50 µM (Trypanosoma cruzi)	also measured
Nc1nc2ccc(C(=O)NCc3ccc(C(=O)NCc4ccccc4)cc3)cc2s1	Non-Toxic	Non-Toxic	18.9 µM	6.85 µM	> 60%	> 60%	53%	> 25 µM	> 25 µM	> 25 µM	10 to 25 µM	> 25 µM	> 25 µM	–	–	–	–	–	–	–
CCc1nc(N)nc(N)c1-c1ccc(Cl)cc1 [PYRIMETHAMINE]	–	–	13.6 µM	0.09 µM	–	–	–	–	–	–	–	–	–	–	–	–	–	–	–	–
COC(=O)C1CCN(C(=O)c2ccc(CNC(=O)c3ccc4nc(N)sc4c3)cc2)CC1	Non-Toxic	Non-Toxic	–	21.8 µM	> 60%	1.97%	24%	< 10 µM	> 25 µM	> 25 µM	> 25 µM	> 25 µM	< 10 µM	> 25 µM	> 25 µM	> 25 µM	> 25 µM	2 to 100	–	–
N=C(N)c1ccc(OCCCCCOc2ccc(C(=N)N)cc2)cc1 [PENTAMIDINE]	–	–	–	–	–	–	–	–	> 25 µM	> 25 µM	> 25 µM	–	> 25 µM	–	> 25 µM	10 to 25 µM	–	–	–	–
Nc1nc2ccc(OC(F)(F)F)cc2s1 [RILUZOLE]	Non-Toxic	Non-Toxic	94.1 µM	15.1 µM	> 60%	> 60%	–	–	–	10 to 25 µM	> 25 µM	> 25 µM	> 25 µM	–	–	–	–	–	–	growth inhibition (GI) (Trypanosoma brucei [4]; trypanosoma brucei, 10 µM): Non-Toxic
CSc1ccc2nc(N)sc2c1	–	Non-Toxic	–	–	16.7%	26.9%	12%	< 10 µM	< 10 µM	> 25 µM	> 25 µM	> 25 µM	< 10 µM	> 25 µM	< 10 µM	< 10 µM	> 25 µM	2 to 100	22.5%	–
Nc1nc2c(O)cc(C(=O)NCc3ccccc3)cc2s1	–	–	2.48 µM	–	47.8%	> 60%	15%	> 25 µM	> 25 µM	> 25 µM	> 25 µM	> 25 µM	> 25 µM	> 25 µM	10 to 25 µM	< 10 µM	< 10 µM	2 to 100	28.8%	inhibition at 10 µM (Leishmania infantum): 11%
COc1cc(CNC(=O)c2ccc3nc(N)sc3c2)cc(OC)c1OC	–	Non-Toxic	–	–	30.8%	67.1%	9%	> 25 µM	> 25 µM	> 25 µM	> 25 µM	> 25 µM	> 25 µM	> 25 µM	> 25 µM	> 25 µM	> 25 µM	2 to 100	19.8%	–
COc1ccc2nc(N)sc2c1	–	Non-Toxic	–	–	29.9%	15.2%	6%	< 10 µM	10 to 25 µM	< 10 µM	> 25 µM	> 25 µM	< 10 µM	> 25 µM	10 to 25 µM	< 10 µM	10 to 25 µM	2 to 100	32.9%	–
Nc1nc2ccc(S(=O)(=O)Cc3ccccc3)cc2s1	Non-Toxic	Non-Toxic	–	57.6 µM	> 60%	27.1%	5%	> 25 µM	> 25 µM	> 25 µM	> 25 µM	> 25 µM	> 25 µM	> 25 µM	> 25 µM	10 to 25 µM	> 25 µM	2 to 100	–	–
Nc1nc2ccc(S(=O)(=O)Cc3ccc(Cl)c(Cl)c3)cc2s1	–	–	–	–	16.7%	26.9%	37%	> 25 µM	> 25 µM	10 to 25 µM	10 to 25 µM	> 25 µM	> 25 µM	> 25 µM	< 10 µM	< 10 µM	10 to 25 µM	2 to 100	32.8%	inhibition at 10 µM (Leishmania infantum): 21%
Nc1nc2ccc(C(=O)N(CCO)Cc3ccccc3)cc2s1	Non-Toxic	–	–	58.1 µM	> 60%	24.1%	8%	> 25 µM	> 25 µM	> 25 µM	> 25 µM	> 25 µM	> 25 µM	> 25 µM	> 25 µM	< 10 µM	10 to 25 µM	2 to 100	–	inhibition at 10 µM (Leishmania infantum): 20%
Nc1nc2ccc(C(=O)NCCc3cccs3)cc2s1	–	Non-Toxic	–	7.5 µM	> 60%	18.3%	17%	< 10 µM	10 to 25 µM	> 25 µM	> 25 µM	> 25 µM	> 25 µM	> 25 µM	> 25 µM	< 10 µM	> 25 µM	2 to 100	29.8%	–
COC(=O)C1CCN(C(=O)c2ccc(COc3ccc4nc(N)sc4c3)cc2)CC1	–	Non-Toxic	31.9 µM	3.3 µM	> 60%	> 60%	52%	> 25 µM	> 25 µM	> 25 µM	10 to 25 µM	> 25 µM	> 25 µM	–	–	> 25 µM	> 25 µM	–	27%	–
COC(=O)C1CCN(C(=O)c2ccc3nc(N)sc3c2)CC1	–	–	–	–	36.4%	23.3%	19%	> 25 µM	10 to 25 µM	> 25 µM	> 25 µM	> 25 µM	> 25 µM	10 to 25 µM	> 25 µM	10 to 25 µM	10 to 25 µM	2 to 100	64.2%	inhibition at 10 µM (Leishmania infantum): 8%
